Data published in ChEMBL document CHEMBL4513216, “Probing the Open Global Health Chemical Diversity Library for Multistage-Active Starting Points for Next-Generation Antimalarials” (ACS Infect Dis, 2020).

Experiment: Toxicity liver stage against HepG2, at 10uM
Assay type: cell-based
Parameters: test concentration 10 uM, cell line HepG2-A16-CD81EGFP
Settings: human, HepG2-A16-CD81EGFP cells; read-out: INHIBITION
Outline: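 Uninfected HepG2-A16-CD81EGFP cells, 3 × 10^3 per well, 1536-well, plated on prespotted compound at 10 μM final, parasite-free screening media added to match infected plates; puromycin 10 μM positive, DMSO 0.5% negative; run in parallel with 48 h PbLuc assay at 37 °C, 5% CO2; viability by CellTiter-Glo luminescence, normalized to controls.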

SMILES | cytotoxicity at 10 µM
Cc1ccc(C(=O)N2C[C@@H]3COC[C@]3(COc3cccnc3)C2)cn1 | -3.91%
CCC(=O)Nc1cccc(OCC(=O)N(C)Cc2nccn2CC)c1 | 3.96%
COC(C)c1noc(CN2CCCNCC2)n1 (configuration not stated) | 5.6%
O=C(CC1=CCCCC1)N1CCC(Cn2cc(CCO)nn2)CC1 | 3.88%
COCC1Cn2nnc(-c3cnn(C)c3)c2CN1Cc1ccc(C)o1 (configuration not stated) | 4.82%
CN(C)c1ncccc1CNC(=O)NCC(c1cccs1)N(C)C (configuration not stated) | 11.6%
CN(Cc1nnc(C2CC2)n1C)C1CCN(CCc2cccs2)C1 (configuration not stated) | -8.71%
O=C(Nc1ccc(OC2CCCC2)cc1)C1CCCN1c1nccs1 (configuration not stated) | -10.2%
CCCNC(=O)C1CCN(CC2(O)CCC(C)CC2)CC1 (configuration not stated) | 4.55%
Cn1nc(Cn2cccn2)c2c1CN(C1CCOC1)C2 (configuration not stated) | 6.92%
c1coc(CN2CC[C@H]3O[C@@H](COCC4CC4)CC[C@H]32)c1 | -137%
COC(=O)N1CCC(Nc2cccc(F)c2C(C)=O)C1 (configuration not stated) | 11.2%
CC(C)n1c(C(=O)N2CCCC2)nc2c1CCN(C)C2 | 15.3%
O=C(Oc1ccccc1)N1CCC(CNS(=O)(=O)c2cccnc2)CC1 | 11.1%
CCOCCOC(C)C(=O)Nc1ccnn1-c1ccccc1C (configuration not stated) | -0.308%
O=C(NCc1ccc2c(c1)CCCO2)c1ccccc1C1CCNC1 (configuration not stated) | 6.58%
CCc1ncncc1C(=O)N1CCOC(c2nc(C)n[nH]2)C1 (configuration not stated) | 0.842%
CN(C)C(=O)CO[C@H]1CN(Cc2ccsc2)[C@@H]2COC[C@H]12 | 8.44%
Cc1cnn(CC2CCCCN2C(=O)Cc2c(C)nn(C)c2C)c1 (configuration not stated) | -13%
CC(=O)N1CCC2(CC1)CN(C(=O)C1CC1)c1ccc(F)cc12 | 2.05%
CC(C)Nc1ncc(-c2ccncc2)c([C@@H]2CCCO2)n1 | 10.8%
O=C(N1CCOCC1)N1CCC2(CCNC2)C1 (configuration not stated) | -2.89%

SMILES | cytotoxicity at 10 µM
Cc1nc(C(=O)N(CC(=O)N(C)C)CC(F)(F)F)c2ccccn12 | -16.4%
Cc1nc[nH]c1CN1CCc2nc3scc(C)c3c(=O)n2CC1 | -35.7%
OCc1ccncc1NCc1cnc(-c2ccccn2)s1 | -17.4%
COc1ncccc1CN1CC[C@]2(C[C@@H](OCc3ccccn3)CO2)C1 | 4.96%
O=C(CCc1cccc(Cl)c1)NS(=O)(=O)Cc1ccon1 | 8.76%
O=C(Nc1cc(CSCCO)ccn1)c1ccc(Cl)o1 | -7.76%
COc1c(C2CCCN2C(=O)c2cccc(C)n2)c(C)nn1C (configuration not stated) | -7.52%
Cc1cc(C)n(C2CCN(Cc3c(-c4cc(C)on4)nn(C)c3Cl)C2)n1 (configuration not stated) | 3.84%
CCc1nnc(CN2CCCC(c3cc(C(N)=O)[nH]n3)C2)o1 (configuration not stated) | -12.7%
CCn1ccnc1CN1CCC(Oc2cccc(F)c2)(C(=O)O)CC1 | 3.67%
CCc1ccc(C(=O)N2CCN(CC(O)c3ccccc3)CC2)o1 (configuration not stated) | -2.54%
Cc1noc(CN(Cc2cccs2)C2CCS(=O)(=O)C2)n1 (configuration not stated) | -3.21%
CN1C(=O)C2(CCN(c3nccc4occc34)CC2)c2ccccc21 | 1.16%
CC(=O)N1N=C(c2ccccc2)OC1C(=O)NCCc1cccc(F)c1 (configuration not stated) | -1.08%
O=C(c1ccsc1)N1CCO[C@@H]2CN(Cc3ccccn3)CC[C@@H]2C1 | -123%
O=C(C1CC1)N1CCc2nc(C3CCN(C(=O)C4CC4)C3)nc(O)c2C1 (configuration not stated) | -20.9%
Cc1ccc(CN2CCOC3(CCN(C(=O)C4CC=CC4)CC3)C2)cc1 | 15.5%
Cc1ccc(CN2CC[C@@H]3O[C@@H](C(=O)N4CCN(C)CC4)C[C@@H]32)cc1 | -3.62%
NC(=O)C1CCN(C(=O)NCc2ccccc2Cn2cncn2)CC1 | 3.98%
CNC(=O)CN1CC[C@H]2CN(C(=O)c3cc[nH]n3)C[C@H]2C1 | 0.53%
Cc1ccc(C(=O)N2CCN(CCc3ccccc3)CC2)c(=O)[nH]1 | -7.1%
CCN(C(c1cccnc1)c1cc(C)cc(C)c1)S(C)(=O)=O (configuration not stated) | 2.88%

SMILES | cytotoxicity at 10 µM
Cc1cnc(CN2CCC(N(C)Cc3nnc(C4CC4)n3C)C2)cn1 (configuration not stated) | -2.31%
O=C([C@H]1C[C@@H]2CCN(C3CCOCC3)C[C@H]2O1)N1CCCC1 | 7.31%
COCCc1noc(C2CCCN(c3ncnc4c3CCC4)C2)n1 (configuration not stated) | 19.3%
Cc1csc(N(C)C(=O)C2CC(=O)N(CCc3ccccc3)C2)n1 (configuration not stated) | -99.4%
CCOC(=O)c1n[nH]cc1-c1cncn1CC(C)n1nc(C)cc1C (configuration not stated) | 2.25%
Cc1nn(C)cc1S(=O)(=O)N(CCc1ccccc1)Cc1ccn(C)n1 | 1.43%
CCN(CC)S(=O)(=O)c1ccc(CNC(=O)N2CCC(C#N)CC2)cc1 | 20%
CCc1cnc(N)nc1NCCN1CCCCC1 | -17.8%
COc1cc(N2CC[C@@H]3O[C@@H](c4ccncn4)C[C@H]3C2)ncn1 | 12.6%
COc1nn(C)cc1C(=O)N1CCC(c2nnc(C(C)C)o2)CC1 | 13.5%
CC1(C)CN(C(CNC2=NCCN2)c2ccc(Cl)cc2)CCO1 (configuration not stated) | 8%
Cc1ccc(N[C@@H]2CN(Cc3cc(C)on3)C[C@@H]3CCCO[C@@H]32)nn1 | -0.113%
Cc1cc(NC(=O)C(C)Cn2cncn2)no1 (configuration not stated) | -5.18%
O=C(N1CCOCC1)N1CCCC2(CCCNC2)C1 (configuration not stated) | 0.817%
CC(=O)NCC(=O)N1Cc2ccnn2CC(COCCN(C)C)C1 (configuration not stated) | 6.15%
Cc1ccc(F)c(C(=O)NC2CCC(N3C(=O)CCC3=O)CC2)c1 (configuration not stated) | -6%
COCCOC1CCN(C(C(=O)O)c2ccc3c(c2)OCO3)CC1 (configuration not stated) | 9.07%
Cc1ccc(-n2cnc(Cl)c2CO)cc1 | -0.303%
O=C(Cc1cnccn1)N1C[C@@H]2CC[C@H]1CN(Cc1cscn1)C2 | 1.88%
O=C(CCc1ccc(-c2ccccc2)[nH]1)N1CCCC(n2ccnc2)C1 (configuration not stated) | -15.7%
c1cnnc(N2CCCC2CNc2ncnc3ccccc23)c1 (configuration not stated) | 2.33%
COc1cc(CNC2CCc3nc(C(C)C)nn3C2)cc2c1OCO2 (configuration not stated) | -5.82%

SMILES | cytotoxicity at 10 µM
NC(=O)c1cc(C2CCCN(CCCOc3ccc(F)cc3)C2)n[nH]1 (configuration not stated) | -16.4%
Cc1ccc(F)cc1-c1ccc(N)nc1 | -143%
Cn1cc(C2CCCN2C(=O)Cn2c(=O)oc3ccccc32)cn1 (configuration not stated) | 1.84%
CCc1ccc(NC(=O)N2C[C@@H]3C[C@H](C(=O)NC)[C@H](C2)O3)cc1 | 5.4%
CCn1nc(C)c2c1cnn2CCNS(=O)(=O)c1cccs1 | 4.51%
O=C(c1ccno1)N1C[C@@H](F)[C@@H](OCc2nc3ccccc3o2)C1 | 7.61%
CC(=O)Nc1ncc(S(=O)(=O)Nc2cccc(C)c2)s1 | 7.63%
CN1CCOCC2(CCCN(C(=O)Cc3ccncc3)C2)C1 (configuration not stated) | -84.6%
CCN(CCC(=O)NC1CC1)Cc1ccc(Cl)s1 | 3.88%
COc1cccc(C(=O)N(C)Cc2ncc(C)c(OC)c2C)c1OC | -7.02%
CN(C)CC1CSCCCN1S(=O)(=O)c1ccc(C(F)(F)F)cc1 (configuration not stated) | -6.71%
C[C@@H]1CN(CCC(=O)N(C)Cc2ccccc2)CC[C@@]1(O)C1CCC1 | 2.89%
CSc1ccc(Cl)c(C(=O)N2CCCC(CNS(C)(=O)=O)C2)c1 (configuration not stated) | -5.92%
CCc1noc(CN2CCN(C(=O)c3ccccc3F)CC2)n1 | -23.2%
Cc1occc1C(=O)N1CCCC2(CCN(CCN3CCCC3)C2=O)C1 (configuration not stated) | -9.18%
Cc1ncc(CN2CCN(C(=O)N(C)C)[C@@H]3CS(=O)(=O)C[C@@H]32)cn1 | 7.86%
Cc1cnc(CN(C)C2CCN(Cc3nc4ccccc4o3)C2)o1 (configuration not stated) | -19.4%
CS(=O)(=O)N1CCN(c2ccnc(N3CCCCC3)n2)CC1 | -0.359%
CC(C)c1nc(C2CCCN2c2ccnc(C3CCCC3)n2)no1 (configuration not stated) | 28.5%
CCCS(=O)(=O)N1CCOC2(COCCN(C(C)=O)C2)C1 (configuration not stated) | 19.9%
Cc1cc(CN(C)C(=O)NC2CCN(Cc3ccccn3)CC2)no1 | -17.4%
Cc1nc2c(c(C)c1CC(=O)NCc1ccc(F)cc1)c(=O)[nH]n2C | -15.9%

SMILES | cytotoxicity at 10 µM
Cc1occc1C(=O)N1CC[C@@H]2[C@@H](CO[C@H]2CNS(C)(=O)=O)C1 | 11.3%
Cc1cn([C@@H]2CC3(CCNCC3)OC[C@@]2(C)O)c(=O)[nH]c1=O | -5.6%
COc1cccc2c1CCCCN2C(=O)c1oc(C)nc1C | 3.3%
O=C1CCC2(CCN(Cc3cc(F)cc(F)c3)CC2)CN1CCO | -11.6%
Cc1cc(C(=O)N[C@@H]2CCC[C@@H](N3CCOCC3)[C@@H]2O)no1 | -1.61%
O=S(=O)(NCC1COc2ccccc2C1)N1CCOCC1 (configuration not stated) | -1.5%
CC(C(=O)NC1CCCCC1)N1CCc2[nH]nc(C(F)(F)F)c2C1 (configuration not stated) | 5.15%
COc1ccc(CN(C)Cc2ccnc(C3CCCO3)n2)cc1 (configuration not stated) | 7.67%
Cc1ccc(CNC(=O)CN2CCN(CC(O)c3ccco3)CC2)cc1 (configuration not stated) | 2.71%
CC(C)(C(=O)NCC1CCN(Cc2ccccn2)C1)c1ccccc1 (configuration not stated) | -3.09%
Cc1cc(CN2C[C@@H]3COC[C@]3(COCC(=O)N(C)C)C2)no1 | 1.44%
Cc1ccsc1-c1nnc(C2CCN(Cc3ccc(F)cc3)CC2)o1 | 4.58%
Cc1ccc(C(=O)N2Cc3c(CN4CCCCC4)nn(C)c3C2)cc1F | -4.15%
CCN1Cc2ccccc2CC2(CCN(C(=O)N(C)C)CC2)C1=O | 8.3%
CCOCc1nc(-c2cccc(OC)c2OC)n(C2CCN(C)CC2)n1 | -1.76%
CCc1cc(NCc2ccccc2CN2CCCC2)n2ncnc2n1 | 5.42%
COCC(=O)Nc1ccc([C@@H](O)[C@H]2COCC(=O)N2CC(C)C)cc1 | 17.6%
CCC1(CC)Cc2ccccc2-c2nc(CN(C)C)nc(O)c21 | -8.95%
CCCN(CCC)C(=O)c1sc(C)nc1C | 3.05%
